Test results published in article PMC8921320 (The Journal of Biological Chemistry, 2022).
Values joined by “and” are separate entries in the source; they are usually repeats but may differ in a detail not shown here. Identical values can stand only once. Like-named read-outs stand apart in the source and are kept apart here. Square brackets hold non-standard residues; d marks the D form. Peptide text beside a SMILES is read from it. Orn(N5-OH,N5-Ac) = CC(=O)N(O)CCC[C@H](N)C(=O)O

How the values were obtained:
EcoFepA [1] = target: T1, EcoFepA (Escherichia coli, UniProt P05825, A720C); assay: Fluorescence quenching binding, EcoFepA-FM sensor
T1 sequence (P05825 23-746 A720C): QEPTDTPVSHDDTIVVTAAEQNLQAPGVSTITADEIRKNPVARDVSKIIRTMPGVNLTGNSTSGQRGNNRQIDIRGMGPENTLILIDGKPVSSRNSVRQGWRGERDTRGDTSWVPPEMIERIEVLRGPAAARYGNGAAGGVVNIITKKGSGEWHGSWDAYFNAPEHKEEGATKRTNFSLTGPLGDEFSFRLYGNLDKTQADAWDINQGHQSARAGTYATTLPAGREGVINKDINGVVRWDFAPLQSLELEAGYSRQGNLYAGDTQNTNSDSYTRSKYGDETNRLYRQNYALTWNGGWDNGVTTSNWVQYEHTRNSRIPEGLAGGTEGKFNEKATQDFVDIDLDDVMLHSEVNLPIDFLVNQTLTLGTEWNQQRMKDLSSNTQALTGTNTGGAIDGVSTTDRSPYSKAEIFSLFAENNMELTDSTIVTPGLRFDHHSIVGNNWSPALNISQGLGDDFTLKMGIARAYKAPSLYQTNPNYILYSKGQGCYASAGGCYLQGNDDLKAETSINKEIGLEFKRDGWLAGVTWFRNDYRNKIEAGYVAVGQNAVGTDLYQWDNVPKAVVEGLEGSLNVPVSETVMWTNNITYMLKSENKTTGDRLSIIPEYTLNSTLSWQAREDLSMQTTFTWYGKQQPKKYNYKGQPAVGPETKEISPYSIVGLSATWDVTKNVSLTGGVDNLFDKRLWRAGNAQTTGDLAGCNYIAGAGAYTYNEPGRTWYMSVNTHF

EcoFepB = target: T2, EcoFepB (Escherichia coli, UniProt P0AEL6, T297C); assay: Fluorescence quenching binding, purified EcoFepB-FM sensor
T2 sequence (P0AEL6 27-318 T297C): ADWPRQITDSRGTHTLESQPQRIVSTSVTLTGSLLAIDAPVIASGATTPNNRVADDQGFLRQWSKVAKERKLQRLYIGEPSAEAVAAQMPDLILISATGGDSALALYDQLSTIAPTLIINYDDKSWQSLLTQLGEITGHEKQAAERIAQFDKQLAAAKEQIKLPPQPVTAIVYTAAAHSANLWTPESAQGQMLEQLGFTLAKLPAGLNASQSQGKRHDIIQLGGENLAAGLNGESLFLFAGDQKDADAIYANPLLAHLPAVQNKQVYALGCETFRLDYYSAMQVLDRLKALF
Procedure, shortened: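 His-tagged T297C FepB expressed from pET28 in E. coli and purified by metal affinity chromatography. Labeled with 5 μM fluorescein maleimide at pH 6.77 for 15 min, then repurified by gel filtration. Apo or ferric siderophores added at increasing concentrations, with three quenching determinations per concentration. Mean values fitted to a single-site binding model to give KD.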

KpnIroN [2] = target: T3, KpnIroN (Klebsiella pneumoniae, UniProt A0ACD7U953, T234C); assay: Fluorescence quenching binding, KpnIroN-FM sensor
T3 sequence (A0ACD7U953 25-724 T234C): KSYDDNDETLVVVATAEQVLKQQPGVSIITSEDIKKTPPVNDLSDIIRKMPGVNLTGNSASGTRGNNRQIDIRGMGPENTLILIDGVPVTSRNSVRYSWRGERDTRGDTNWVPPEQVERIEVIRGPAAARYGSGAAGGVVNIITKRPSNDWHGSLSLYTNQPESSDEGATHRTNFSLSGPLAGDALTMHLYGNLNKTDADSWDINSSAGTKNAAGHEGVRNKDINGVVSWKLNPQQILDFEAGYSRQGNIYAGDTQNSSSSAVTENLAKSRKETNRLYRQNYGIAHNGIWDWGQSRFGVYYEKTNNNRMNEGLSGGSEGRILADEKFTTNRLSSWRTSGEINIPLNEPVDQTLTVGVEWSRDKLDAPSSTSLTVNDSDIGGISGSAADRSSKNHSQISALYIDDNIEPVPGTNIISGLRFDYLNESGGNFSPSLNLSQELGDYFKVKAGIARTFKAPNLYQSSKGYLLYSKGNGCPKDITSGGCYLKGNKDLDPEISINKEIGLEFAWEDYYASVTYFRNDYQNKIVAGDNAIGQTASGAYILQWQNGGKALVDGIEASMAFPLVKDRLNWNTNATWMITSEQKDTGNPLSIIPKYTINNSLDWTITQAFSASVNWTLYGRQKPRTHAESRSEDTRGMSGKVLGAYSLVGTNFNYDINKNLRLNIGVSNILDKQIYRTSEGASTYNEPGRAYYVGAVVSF
Procedure, shortened: (§1)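 Cys-mutant receptor made in E. coli hosts (entA, tonB+ or ΔtonB) grown in iron-deficient MOPS at 37 °C to late exponential phase. Cells washed in 50 mM NaHPO₄ pH 6.7, labeled in situ with 5 μM fluorescein maleimide for 15 min at 37 °C, quenched with 100 μM β-mercaptoethanol, then resuspended in PBS + 0.2% glucose. Binding used 2.5 × 10⁷ cells in 2 ml, stirred at 37 °C. Iron complex added stepwise; 520 nm emission quenching read in triplicate; 1-F/F₀ vs [ligand] fitted to single-site model for KD.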

AbaPirA = assay: Fluorescence quenching binding, AbaPirA-FM sensor; parameters: species or system Acinetobacter baumannii
Procedure, shortened: as §1

EcoCir = assay: Fluorescence quenching binding, EcoCir-FM sensor; parameters: species or system Escherichia coli
Procedure, shortened: as §1

AbaPiuA = assay: Fluorescence quenching binding, AbaPiuA-FM sensor; parameters: species or system Acinetobacter baumannii
Procedure, shortened: as §1

EcoFiu = assay: Fluorescence quenching binding, EcoFiu-FM sensor; parameters: species or system Escherichia coli
Procedure, shortened: as §1

AbaFepA = type: binding, Acinetobacter baumannii
[3] = target: human siderocalin (HsaSCN) (Homo sapiens, UniProt P80188, Q148C); assay: Fluorescence quenching binding, purified HsaSCN-FM sensor; details: HsaSCN-FM (Q128C), purified protein
EcoIutA = target: T4, EcoIutA (Escherichia coli, UniProt B7LI14, T574C); assay: Fluorescence quenching binding, EcoIutA-FM sensor
T4 sequence (B7LI14 26-733 T574C): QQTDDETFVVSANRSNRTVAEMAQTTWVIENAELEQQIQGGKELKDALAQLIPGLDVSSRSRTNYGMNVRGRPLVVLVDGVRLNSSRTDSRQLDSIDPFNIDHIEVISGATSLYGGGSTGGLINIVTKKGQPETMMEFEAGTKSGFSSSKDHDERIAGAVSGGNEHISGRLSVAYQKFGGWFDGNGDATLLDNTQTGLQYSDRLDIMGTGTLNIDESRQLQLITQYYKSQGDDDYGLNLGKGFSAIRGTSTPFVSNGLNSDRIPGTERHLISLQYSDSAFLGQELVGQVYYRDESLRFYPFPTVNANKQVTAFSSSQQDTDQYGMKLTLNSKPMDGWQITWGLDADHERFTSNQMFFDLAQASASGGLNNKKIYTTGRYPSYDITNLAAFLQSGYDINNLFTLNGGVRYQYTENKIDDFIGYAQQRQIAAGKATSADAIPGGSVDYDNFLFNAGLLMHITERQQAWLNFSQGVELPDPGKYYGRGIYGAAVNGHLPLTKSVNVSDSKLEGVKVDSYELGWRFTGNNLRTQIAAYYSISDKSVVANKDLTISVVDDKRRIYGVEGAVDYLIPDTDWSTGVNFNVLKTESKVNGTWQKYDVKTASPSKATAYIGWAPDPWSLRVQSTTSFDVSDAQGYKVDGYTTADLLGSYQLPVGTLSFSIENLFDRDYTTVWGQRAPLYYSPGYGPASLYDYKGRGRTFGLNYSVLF

PaeFpvA = target: T5, PaeFpvA (Pseudomonas aeruginosa, UniProt P48632, T660C); assay: Fluorescence quenching binding, PaeFpvA-FM sensor
T5 sequence (P48632 44-815 T660C): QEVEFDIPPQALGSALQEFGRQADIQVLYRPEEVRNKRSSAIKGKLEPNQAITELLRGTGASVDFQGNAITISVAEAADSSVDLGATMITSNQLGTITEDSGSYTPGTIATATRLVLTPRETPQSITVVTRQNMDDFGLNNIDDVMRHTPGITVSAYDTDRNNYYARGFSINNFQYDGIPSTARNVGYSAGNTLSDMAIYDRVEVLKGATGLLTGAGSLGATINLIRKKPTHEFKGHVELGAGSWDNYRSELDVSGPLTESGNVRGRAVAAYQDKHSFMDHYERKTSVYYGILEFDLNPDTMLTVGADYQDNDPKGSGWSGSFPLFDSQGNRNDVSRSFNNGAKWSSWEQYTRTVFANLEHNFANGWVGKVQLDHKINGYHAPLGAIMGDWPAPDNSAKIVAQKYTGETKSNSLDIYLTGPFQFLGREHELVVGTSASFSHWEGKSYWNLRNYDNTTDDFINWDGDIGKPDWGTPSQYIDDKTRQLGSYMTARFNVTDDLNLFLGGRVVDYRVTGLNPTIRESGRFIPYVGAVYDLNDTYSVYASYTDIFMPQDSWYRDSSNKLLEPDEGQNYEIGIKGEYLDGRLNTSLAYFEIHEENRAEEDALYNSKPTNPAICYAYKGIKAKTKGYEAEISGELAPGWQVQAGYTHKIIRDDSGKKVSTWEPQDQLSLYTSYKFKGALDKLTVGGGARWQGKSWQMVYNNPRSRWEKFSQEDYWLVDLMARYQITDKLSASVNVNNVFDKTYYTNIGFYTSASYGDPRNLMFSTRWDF
Procedure, shortened: as §1

KpnIroN [4] = target: T3, KpnIroN; details: cited from earlier work
EcoFepA [5] = target: T1, EcoFepA; details: cited from earlier work
[6] = test system: Iron-deficient Gram-negative bacteria, with maximally expressed chromosomal FepA; details: cited from earlier work
KpnFyuA = KpnFyuA (Klebsiella pneumoniae, UniProt A4GZD6, S653C); assay: Fluorescence quenching binding, KpnFyuA-FM sensor; details: 50% quenching

Sequence of human siderocalin (HsaSCN) (P80188 21-198 Q148C): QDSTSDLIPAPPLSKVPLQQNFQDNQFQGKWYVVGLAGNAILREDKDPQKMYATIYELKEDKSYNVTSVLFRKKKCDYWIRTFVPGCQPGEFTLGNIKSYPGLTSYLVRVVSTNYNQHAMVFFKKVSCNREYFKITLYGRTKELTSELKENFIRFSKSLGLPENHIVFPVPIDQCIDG

O=C(N[C@H]1COC(=O)[C@@H](NC(=O)c2cccc(O)c2O)COC(=O)[C@@H](NC(=O)c2cccc(O)c2O)COC1=O)c1cccc(O)c1O [Ent, enterobactin]
Kd (EcoFepA [1]): 27 nM | binding (in words) (EcoFepB): bound

CC(C)(O/N=C(\C(=O)N[C@@H]1C(=O)N2C(C(=O)[O-])=C(C[N+]3(CCNC(=O)c4ccc(O)c(O)c4Cl)CCCC3)CS[C@H]12)c1csc(N)n1)C(=O)O [FDC, cefidericol]
binding (in words) (KpnIroN [2]): bound | binding (in words) (AbaPirA): bound | binding (in words) (EcoCir): bound | binding (in words) (AbaPiuA): bound | binding (in words) (EcoFiu): bound | binding (in words) (AbaFepA): bound

CC(=O)N([O-])CCC[C@@H]1NC(=O)CNC(=O)CNC(=O)CNC(=O)[C@H](CCCN([O-])C(C)=O)NC(=O)[C@H](CCCN([O-])C(C)=O)NC1=O.[Fe+3] [Fc, ferrichrome] (cyclo(GGG[Orn(N5-OH,N5-Ac)][Orn(N5-OH,N5-Ac)][Orn(N5-OH,N5-Ac)]))
Kd [3]: 110 nM | binding (in words) (EcoIutA): did not measurably bind

CC(=O)N(O)CCCC[C@H](NC(=O)CC(O)(CC(=O)N[C@@H](CCCCN(O)C(C)=O)C(=O)O)C(=O)O)C(=O)O.[Fe+3] [FeAbn, ferric aerobactin]
Kd (EcoIutA; EcoIutA-FM sensor, fluorescence quenching): 6 nM

O=C(O)c1cccc(O)c1O.[Fe+3] [FeDHB]
Kd [3]: 330 nM | binding (in words) (PaeFpvA): weakly bound | binding (in words) (EcoFepB): bound | binding (in words) (EcoFiu): did not bind

O=C(N[C@H]1COC(=O)[C@@H](NC(=O)c2cccc(O)c2O)COC(=O)[C@@H](NC(=O)c2cccc(O)c2O)COC1=O)c1cccc(O)c1O.[Fe+3] [FeEnt, ferric enterobactin]
Kd [3]: 10 to 12 nM | binding (in words) (PaeFpvA): weakly bound | Kd (KpnIroN [4]): 0.4 nM | fold higher affinity for FeEnt than for FeGEnt (EcoFepA [1]; EcoFepA-FM): ~300 fold | Kd (EcoFepA [5]; ref 53, 68, 69, 70): 0.1 to 0.4 nM | Kd (EcoFepA [5]; ref 53): 0.4 nM | binding (in words) (EcoCir): bound | Kd (EcoFepB; EcoFepB-FM (T297C), purified protein): 43 µM | fold less affinity than EcoFepA (EcoFepB; FeEnt, EcoFepB-FM vs EcoFepA): about 100 fold | transport rate [6]: ~50 pmol/10^9 cells/min | binding (in words) (EcoFiu): bound | Kd (AbaFepA; AbaFepA-FM sensor, fluorescence quenching): ~25 nM and 17 nM

CC(C)(C1=N[C@@](C)(C(=O)O)CS1)[C@H](O)[C@@H]1CS[C@H]([C@H]2CSC(c3ccccc3O)=N2)N1.[Fe+3] [FeYbt]
Kd [3]: 11000 nM | Kd (KpnFyuA): 1 nM
